Bioassay records: PubChem, several laboratories
This excerpt belongs to a sample that is enriched for hits.
Fibroblast inh = blocks proliferation of human lung fibroblasts | LL 47 human lung fibroblast viability, ATP luminescence; active compounds read low | viability, % at 10 µM | actives 1.1% (n = 85,000);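 active = viability at or below 50% in the single dose screen; inactive = viability above 50%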;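 also: compound exposure lasted 72 h before the ATP readout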
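Assay system: human lung fibroblast line LL 47, low passage. Input: 1,150 fibroblasts seeded per well. Times: overnight cell rest, 72 h compound treatment at 37 °C. Evaluation: % viability of median cell-only signal. Technique: luminescent ATP detection, CellTiter-Glo. Control set: cell-only wells, no compound.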
Phagocytosis inh = blocks phagocytosis by macrophages. J774A.1 macrophage IgG-bead phagocytosis, imaging. inhibition, % at 5 µM. actives 0.07% (n = 110,000). AID 1029;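 active = inhibition above the mean of the plate negative controls plus 5 SD, cut at about 13% in these data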;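 also: phagocytic index as fraction of beads internalized from green versus red external bead signal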
bCat KO growth = beta-catenin-lacking colon tumor cell growth suppression. AID 818. viability, % at 10 µM. HCT116 beta-catenin knockout viability, CellTiter-Glo, 60 h; active compounds read low. actives 1.5% (n = 140,000);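 active = viability at or under a set limit, the compound median less 4 SD, cut at about 6% in these data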
HUVEC inhibit = human endothelial cell proliferation inhibition; HUVEC proliferation, CellTiter-Glo luminescence, 72 h; active compounds read low; viability, % at 10 µM (by protocol); actives 1.1% (n = 86,000);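 active = viability at or below 30%; inactive = viability above 30%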
H69AR growth 86K = blocks growth of human H69AR lung tumor cells; H69AR lung tumor viability, ATP luminescence, 72 h; active compounds read low; viability, % at 10 µM; actives 6% (n = 85,000);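 active = viability at or below 40%; inactive = viability above 40%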;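 also: multidrug resistant small cell line overexpressing MRP-1 efflux transporter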
PTEN del growth = suppresses growth of cells with PTEN deletion; HCT116 PTEN-null viability, CellTiter-Glo, 60 h; active compounds read low; viability, % at 10 µM; actives 1.2% (n = 140,000); AID 827;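 active = viability at or below a set limit, 4 SD under the median of all tested compounds, cut at about 3.7% in these data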;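 also: PTEN knockout HCT116 line with beta catenin targeted HCT116 as companion control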
Numbers stand for hits; . = inactive; / = no result given; [ ] = dose if it differs, or a comment.

SMILES	Fibroblast inh	Phagocytosis inh	bCat KO growth	HUVEC inhibit	H69AR growth 86K	PTEN del growth
Cc1cc(C)nc(Nc2n[nH]c(COc3cccc4ccccc34)n2)n1	.	.	.	.	38	.
COCCn1c(-c2ccc(-c3ccccc3Cl)o2)nc2c1c(=O)[nH]c(=O)n2CC(C)C	.	.	.	.	18	.
N=c1n(CCO)c2ccccc2n1CCOc1ccc(Cl)cc1Cl	.	.	1.7	2.1	20.5	1.6
CC(C)C(=O)N1C2CCC1CC(O)(c1ccc(F)cc1)C2 (centres undefined)	.	/	.	.	.	.
CCOC(=O)c1nnc(-c2ccccc2)nc1Sc1ccccc1Cl	.	.	.	.	0.6	.
COc1ccc(-c2nc(N)nc(C)c2Oc2ccccc2Br)c(O)c1	.	/	.	.	23.2	.
COc1cc2c(cc1NC(=S)Nc1cccc(C(F)(F)F)c1)oc1ccccc12	.	/	.	.	30	.
O=C(CN1CCCCC1)N1c2ccccc2CCc2ccccc21	.	.	.	.	.	.
Cc1cccc(NS(=O)(=O)c2cc(C(=O)NCCC3=CCCCC3)ccc2Cl)c1	/	.	.	/	/	.
Cc1cc(C(=O)N/N=C/c2cc(Br)cc(Br)c2OC(=O)c2ccccc2)n[nH]1	/	.	5.1	/	/	.
COc1ccc(OCCn2c(=N)n(CCO)c3ccccc32)cc1	.	.	.	.	.	.
Cc1nc2ccccn2c1C(=O)N=Nc1c(O)n(CCC(C)C)c2ccccc12	/	.	.	/	/	.
CCc1nc(SCC(=O)Nc2ccc3c(c2)OCCO3)c2oc3ccccc3c2n1	.	/	.	20	0.9	.
COCCCN(C(C)=O)c1nc(-c2ccc(OC)cc2)cs1	.	.	.	.	15	.
Cn1c(NC(=O)c2cccc(Cn3cc(Cl)cn3)c2)nc2ccccc21	50	.	.	.	37	.
O=C(CSc1nnc(-c2ccncc2)o1)Oc1ccccc1	.	.	.	.	.	.
OCC1CCCN1C(=S)Nc1ccccc1 (centres undefined)	/	/	.	/	/	.
N=C1C(c2nc3ccccc3s2)=C(O)CN1Cc1ccccc1	.	/	.	.	17.1	.
Cc1ccc2cc(CN(Cc3ccc(F)cc3)Cc3nnnn3C3CCCC3)c(=O)[nH]c2c1	.	.	.	.	36	.
CC(C)CC(=O)NC1(C(F)(F)F)C(=O)N(CC(C)C)C2=C1C(=O)CC(C)(C)C2 (centres undefined)	/	/	.	/	/	.
CCc1ccc(C2CC(=O)N3CN(c4ccccc4)CSC3=C2C#N)cc1 (centres undefined)	.	/	.	.	.	.
Cc1ccc(C2CC(C(F)F)n3ncc(C(=O)Nc4cnn(Cc5ccccc5C)c4)c3N2)cc1 (centres undefined)	.	.	1.8	16	14	2.1
CCOC(=O)c1oc2ccc(Br)cc2c1NC(=O)CN1CCN(C)CC1	.	.	4.4	.	.	.
COc1ccc2oc(C(=O)c3ccccc3)c(N)c2c1	.	/	.	.	.	.
Cc1ccc2c(c1)c1c(n2CC(O)Cn2nc(C)c(Br)c2C)CCCC1 (centres undefined)	.	.	.	.	.	.
SMILES	Fibroblast inh	Phagocytosis inh	bCat KO growth	HUVEC inhibit	H69AR growth 86K	PTEN del growth
O=C1CCCCCN1CP(=O)(O)CCc1ccccc1	.	/	.	.	.	.
Cc1cc2nc(-c3ccc(SCC(=O)N4CCOCC4)nc3)[nH]c2cc1C	.	.	.	.	28	.
CCOC(=O)C(C(=O)OCC)C(C(=O)OCC)N1CCOCC1 (centres undefined)	1.9	.	1.2	2.9	0.7	1.7
COc1ccccc1NC(=O)Nc1c(C)n(C)n(-c2ccccc2)c1=O	.	.	.	.	32.2	.
O=C(COc1ccc(/C=N/NC(=O)c2cc3ccccc3o2)cc1Br)Nc1ccccc1	/	/	1.8	/	/	3.5
CCOC(=O)N1CCN(C(=O)c2ccccc2-c2ccccc2)CC1	.	/	.	.	19	.
Clc1ccc(-n2ncc3c(NCc4ccc5c(c4)OCO5)ncnc32)cc1	.	.	.	.	7.9	.
Oc1ccc(-c2nc3ccccn3c2NCc2ccco2)cc1	.	.	.	.	.	.
O=C(CCN1CCc2ccccc2C1)Nc1ccccc1	.	.	.	.	.	.
COc1ccc(-n2ncc3c(NCc4ccco4)ncnc32)cc1	.	.	.	.	.	.
Clc1ccccc1-c1ccc(/C=N/n2cnnc2)o1	.	.	.	.	.	.
COc1ccc(OC(=O)c2cccc([N+](=O)[O-])c2)c(C(=O)/C=C/c2cccs2)c1	.	.	.	.	3.4	.
